Source: PubChem (The Scripps Research Institute Molecular Screening Center)
EBNA-1 inhibitor: EBNA-1 DNA-binding inhibitors, primary screen, biochemical, fluorescence polarization. hit rate 0.34% among 300,000. AID 1950, 2009. inhibition, % at 14.8 µM; in the data active means inhibition above about 28%
DNA FID counter-1: compounds displacing fluorescent DNA intercalator, primary screen, artefact control for HCV NS3 helicase inhibitor project, biochemical, FID fluorescence; DNA fluorescent intercalator displacement; inhibition, % at 7.9 µM; hit rate 0.17% among 290,000;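 further: 0% = vehicle and 100% = reference compound; higher means more ethidium bromide displaced from hairpin DNA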
GPR7 antag: GPR7 receptor antagonists, primary screen, cell-based, fluorescence, single concentration; Neuropeptides B/W receptor type 1 (Homo sapiens), P48145; GPR7-expressing cells, fluorescence antagonist assay; inhibition, % at 4.4 µM; hit rate 1.1% among 290,000; AID 1861, 2009; in the data active means inhibition above about 16%, passing the limit was not always enough;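 further: cells stimulated with the agonist NPW; 0% = agonist with vehicle and 100% = vehicle without agonist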
ZTA DNA inh: ZTA (EBV) inhibition in EBNA-1 counter-screen. ZTA-DNA binding, fluorescence polarization. inhibition, % at 11 µM. hit rate 0.15% among 320,000; in the data active means inhibition above about 33%
Target sequence (P03206 whole entry, looked up): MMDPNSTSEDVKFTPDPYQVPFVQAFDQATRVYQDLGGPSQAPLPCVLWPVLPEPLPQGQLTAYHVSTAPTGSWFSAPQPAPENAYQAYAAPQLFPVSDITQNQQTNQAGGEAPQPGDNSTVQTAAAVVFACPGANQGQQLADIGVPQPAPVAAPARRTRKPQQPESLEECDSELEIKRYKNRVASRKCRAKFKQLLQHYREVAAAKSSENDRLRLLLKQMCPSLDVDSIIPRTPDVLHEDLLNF
NS3 helicase inh: inhibitors of HCV NS3 helicase, primary screen, biochemical, Cy5 molecular beacon fluorescence; NS3 helicase DNA unwinding; AID 1800, 2009; hit rate 0.56% among 290,000; inhibition, % at 10.9 µM; Hepatitis C virus NS3 helicase;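 active means inhibition above the mean of all tested compounds plus 3 SD, set per campaign, cut at about 35% in these data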;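 further: 0% = DMSO wells and 100% = thioflavine S control wells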
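assay system = NS3 helicase fragment of HCV | buffer or medium = MOPS pH 6.5, MgCl2, DTT, Tween20, BSA | timing = 60 min unwinding reaction at 25 °C after ATP addition | signal = Cy5 beacon fluorescence read at start and 1 h | read-out basis = % inhibition of unwinding | control set = low DMSO, high thioflavine S at 110 µM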
NS3 hel confirm: HCV NS3 helicase inhibitors, retest, confirmation, biochemical, Cy5 molecular beacon fluorescence, triplicate | shares compounds with NS3 helicase inh | NS3 helicase DNA unwinding | inhibition, % at 10.9 µM | hit rate 31% among 1,600;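 active means inhibition above the mean of all tested compounds plus 3 SD, cutoff set per campaign, cut at about 36% in these data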
DNA FID counter-2: compounds displacing fluorescent DNA intercalator, artefact control for HCV NS3 helicase inhibitor project, biochemical, FID fluorescence, triplicate | DNA fluorescent intercalator displacement | AID 1945, 2009 | hit rate 4% among 1,600 | inhibition, % at 7.9 µM | shares compounds with NS3 helicase inh;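 further: 0% = vehicle and 100% = reference compound; higher means more displacement of ethidium bromide from the DNA hairpin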
FID counter DR: compounds displacing fluorescent intercalator from DNA, dose response, counter-screen for HCV NS3 helicase inhibitor project, biochemical, fluorescence; IC50, µM; 120 tested, under 10 active; shares compounds with NS3 helicase inh; fluorescent intercalator displacement from DNA; call rule not given here
The depositor's hits bear a star; / = not tested or not shown. Sampled rows, rich in hits. Any-hit rate of the full collection: about 2%. Unless noted, no stated cut-off is given here; in the data, active means inhibition above about 37%; inactive means the rest.

SMILES | EBNA-1 inhibitor | DNA FID counter-1 | GPR7 antag | ZTA DNA inh | NS3 helicase inh | NS3 hel confirm | DNA FID counter-2 | others
CCN(c1ccccc1)S(=O)(=O)c1ccc(N2CCN(c3ccccc3O)CC2)nc1 | / | / | / | 19.2 | / | / | /
Cc1ccc(C2CC(=O)N3CN(c4ccc(Br)cc4)CSC3=C2C#N)o1 (stereo unspecified) | 1.4 | -6.4 | 16.3 | -0.5 | 36.8* | 72.4* | 5.6 | FID counter DR=>79.4
COc1ccc(OC)c(C2CC(=O)N3CN(c4ccccc4F)CSC3=C2C#N)c1 (stereo unspecified) | -6.4 | -44.9 | 2.9 | -2.3 | 40.0* | 65.7* | 3.4 | FID counter DR=>79.4
Cc1cc(S(=O)(=O)Nc2c(NC3CCCCC3)c3ccccc3oc2=O)ccc1F | 15.0 | -29.5 | -22.6 | 3.5 | 4.7 | / | /
COc1cccc(C=Nc2ccc(N3CCOCC3)cc2)c1O | 11.4 | 1.7 | -15.1 | 2.0 | 14.2 | / | /
Cn1cccc1CC(=O)NNC(=S)NC(=O)c1ccc(F)cc1 | 0.9 | -11.6 | 13.7 | -0.8 | 44.5* | -10.1 | -2.9
COC(=O)c1c(NC(=O)CCC(=O)O)sc(Cc2ccccc2)c1C | 2.9 | -27.3 | -14.5 | 14.7 | -3.4 | / | /
CCOC(=O)c1c(N2C(=O)Nc3ccccc3N2O)sc2c1CCCCC2 | 4.0 | -29.9 | -3.0 | -3.2 | 46.6* | 74.5* | -13.2
CCCCc1c(C)nc2c(OC)cccc2c1SCC(=O)O | -6.1 | -30.5 | -8.1 | 2.5 | 37.0* | -1.4 | -0.4
O=C(c1cc(-c2cccs2)nn1-c1ccccc1)N1CCN(S(=O)(=O)c2ccccc2)CC1 | -5.6 | / | / | -14.7 | / | / | /
CCc1noc(C)c1C(=O)OCC(=O)Nc1nc(-c2ccc(F)c(F)c2)cs1 | / | / | / | 9.6 | / | / | /
CNC(=O)NC(=O)CSc1cccc(C(F)(F)F)c1 | -1.8 | 0.5 | 12.7 | 3.7 | -1.6 | / | /
Cc1cccc(Nc2ccc([N+](=O)[O-])cc2C(=O)O)c1 | 6.3 | -23.7 | -6.7 | -6.0 | 37.2* | 65.5* | -9.3
Cc1cc(/C=C2\SC(=S)NC2=O)c(C)n1-c1ccccc1 | 4.6 | -9.6 | -6.5 | -3.8 | 38.7* | 13.1 | -5.0
O=C(NCCNc1ccc(Cl)cc1[N+](=O)[O-])c1ccccc1F | -20.1 | -4.9 | 3.9 | -13.3 | 41.1* | 0.8 | 14.5
C#CCOCCOCCOCCNc1nc(N2CCN(C(=O)[C@H]([C@@H](C)CC)n3cc([C@@H](N)Cc4ccc(O)cc4)nn3)CC2)nc(N2CCN(C(=O)[C@H](Cc3cc4ccccc4[nH]3)n3cc([C@@H](N)CC(C)C)nn3)CC2)n1 | -4.4 | / | / | -2.4 | / | / | /
Cc1ccc(/C=C/C(=O)c2ccccc(=O)c2O)cc1C | 13.4 | -16.0 | -6.2 | 11.8 | 39.6* | 84.6* | 17.3 | FID counter DR=>79.4
CCOC(=O)C(C)Sc1nc(-c2cccs2)ccc1C#N (stereo unspecified) | 9.8 | -13.2 | 2.1 | -4.1 | -9.6 | / | /
CCCOc1ccc(CNC(=O)Cc2cccs2)cc1 | -9.0 | 17.0 | -9.8 | -8.2 | -6.3 | / | /
COc1ccc(NC(=O)C2CCCN(S(C)(=O)=O)C2)cc1OC (stereo unspecified) | 7.3 | -4.4 | -13.5 | -5.2 | 1.1 | / | /
CC(C)(C)C(C(Oc1ccc(Cl)cc1)n1cncn1)n1nnnc1C(c1cccc(Cl)c1)N1CCCCC1 (stereo unspecified) | -20.9 | -39.8 | -27.7 | 5.6 | 39.3* | -7.8 | -30.1
CCN(Cc1ccccc1)S(=O)(=O)c1ccc(C(=O)N(CCCN(C)C)c2nc3cc(C)cc(C)c3s2)cc1 | -0.8 | / | / | -17.2 | / | / | /
Cc1ccc(S(=O)(=O)N2[C@@H](c3cccc(Cl)c3)C(C(=O)O)=CC[C@H]2c2ccc(C(C)C)cc2)cc1 | 2.5 | / | / | 22.8 | / | / | /
O=S(=O)([N-]c1nc2ccccc2nc1-n1cc[n+](Cc2ccccc2)c1)c1ccc(Cl)cc1 | 2.3 | -9.4 | -10.7 | 2.2 | 36.8* | -2.0 | -32.8
O=[N+]([O-])c1ccc(OCc2n[nH]c(=S)n2-c2ccccc2)cc1 | -7.2 | -5.1 | 5.3 | 18.5 | 9.6 | / | /
